Measurements from ChEMBL document CHEMBL1142960, “Synthesis and structure-activity relationships for 2,4-dinitrobenzamide-5-mustards as prodrugs for the Escherichia coli nfsB nitroreductase in gene therapy” (J Med Chem, 2007).
In brackets after ≈: the same amount, converted by molar mass.

Columns and labels:
V79 [1] = experiment: Antiproliferative activity against chinese hamster wild-type V79 NTR-ve cells after 18 hrs; assay type: functional, cell-based; details: Cricetulus griseus, V79, 18 h
V79 [2] = experiment: Antiproliferative activity against chinese hamster V79 NTRpuro cells after 18 hrs; assay type: functional, cell-based; details: Cricetulus griseus, V79, 18 h
EMT6 [3] = experiment: Antiproliferative activity against mouse wild type EMT6 NTR-ve cells after 18 hrs; assay type: functional, cell-based; details: EMT6, 18 h
EMT6 [4] = experiment: Antiproliferative activity against mouse EMT6 NTRpuro cells after 18 hrs; assay type: functional, cell-based; details: EMT6, 18 h
WiDr [5] = experiment: Antiproliferative activity against human wild type WiDr NTR-ve cells after 18 hrs; assay type: functional, cell-based
WiDr [6] = experiment: Antiproliferative activity against human WiDr NTRneo cells after 18 hrs; assay type: functional, cell-based
[7] = Antiproliferative activity against human wild type Skov3 NTR-ve cells after 18 hrs; assay type: functional, cell-based
[8] = Antiproliferative activity against human Skov3 NTRneo cells after 18 hrs; assay type: functional, cell-based; details: SK-OV-3, 18 h
[9] = Solubility in alpha MEM; assay type: physicochemical
In short: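 Solubility (mM) in α-MEM with 5% fetal calf serum at ambient temperature, measured by HPLC.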

[10] = Stability in alpha MEM at 37 degC after 24 hrs; assay type: physicochemical; details: read-out: Stability
In short: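 Percent parent compound remaining, by HPLC, after holding in α-MEM with 5% fetal calf serum at 37 °C for 24 h.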

V79 [11] = experiment: Selectivity ratio of IC50 for V79 NTR-ve cells to IC50 for V79 NTRpuro cells; assay type: functional, Cricetulus griseus
EMT6 [12] = experiment: Selectivity ratio of IC50 for EMT6 NTR-ve cells to IC50 forEMT6 NTRpuro cells; assay type: functional, Mus musculus
WiDr [13] = experiment: Selectivity ratio of IC50 for WiDr NTR-ve cells to IC50 for WiDr NTRneo cells; assay type: functional, Homo sapiens
[14] = Selectivity ratio of IC50 for Skov3 NTR-ve cells to IC50 for Skov3 NTRneo cells; assay type: functional, Homo sapiens

Compound	IC50 (V79 [1]) [µM]	IC50 (V79 [2]) [µM]	IC50 (EMT6 [3]) [µM]	IC50 (EMT6 [4]) [µM]	IC50 (WiDr [5]) [µM]	IC50 (WiDr [6]) [µM]	IC50 [7] [µM]	IC50 [8] [µM]	solubility [9] [µM]	remaining at 24 h [10] [%]	Ratio IC50 (V79 [11])	Ratio IC50 (EMT6 [12])	Ratio IC50 (WiDr [13])	Ratio IC50 [14]
CS(=O)(=O)c1cc([N+](=O)[O-])c(N(CCCl)CCCl)cc1C(N)=O	> 50	> 50	> 50	> 50	> 50	> 50	> 50	> 50	60 (≈ 23.1 µg/mL)	74	–	–	–	–
O=C(NCCCN1CCOCC1)c1cc(N(CCBr)CCBr)c([N+](=O)[O-])cc1[N+](=O)[O-]	148	16	56	16	134	57	272	34	860 (≈ 488 µg/mL)	74	9.2	3.6	2.4	7.3
O=C(NCCn1ccnc1)c1cc(N(CCCl)CCCl)c([N+](=O)[O-])cc1[N+](=O)[O-]	273	46	178	2.6	163	11	438	4.1	500 (≈ 223 µg/mL)	94	6.6	52	18	140
CS(=O)(=O)OCCN(CCOS(C)(=O)=O)c1cc(C(=O)NCC(O)CO)c([N+](=O)[O-])cc1[N+](=O)[O-] (centres undefined)	237	16	251	8	347	23	379	10	9000 (≈ 4900 µg/mL)	54	13	31	17	43
O=C(NCCCN1CCOCC1)c1cc(N(CCCl)CCCl)c([N+](=O)[O-])cc1[N+](=O)[O-]	348	105	199	24	163	90	692	55	22000 (≈ 10500 µg/mL)	96	3.4	8	1.9	14
O=C(NOCCO)c1cc(N(CCCl)CCCl)c([N+](=O)[O-])cc1[N+](=O)[O-]	750	13	560	6.6	895	25	> 1190	11	2100 (≈ 864 µg/mL)	100	76	85	39	>90
O=C(NCCCn1ccnc1)c1cc(N(CCCl)CCCl)c([N+](=O)[O-])cc1[N+](=O)[O-]	174	32	187	45	106	37	474	18	19000 (≈ 8730 µg/mL)	70	7.4	41	2.9	26
CN(C)CCNC(=O)c1cc(N(CCCl)CCCl)c([N+](=O)[O-])cc1[N+](=O)[O-]	89	81	62	35	62	66	246	44	–	103	1.1	1.8	0.9	6
COC(=O)CCNC(=O)c1cc(N(CCBr)CCBr)c([N+](=O)[O-])cc1[N+](=O)[O-]	52	1.1	76	0.59	80	2.1	110	2.3	280 (≈ 147 µg/mL)	70	45	149	47	49
CS(=O)(=O)c1cc([N+](=O)[O-])c(N(CCCl)CCCl)cc1C(=O)NCC(O)CO (centres undefined)	843	427	1200	189	1980	994	2320	745	16000 (≈ 7330 µg/mL)	106	2.3	6.4	2	3.3
O=C(NCCCCN1CCOCC1)c1cc(N(CCCl)CCCl)c([N+](=O)[O-])cc1[N+](=O)[O-]	142	25	192	7.4	68	23	447	9.3	2000 (≈ 985 µg/mL)	91	5.9	28	3	61
CS(=O)(=O)OCCN(CCBr)c1cc(C(=O)NO)c([N+](=O)[O-])cc1[N+](=O)[O-]	97	0.9	63	0.41	113	1.16	146	1.44	1500 (≈ 707 µg/mL)	48	112	156	100	115
O=C(NO)c1cc(N(CCBr)CCBr)c([N+](=O)[O-])cc1[N+](=O)[O-]	34	0.2	33	0.07	45	0.39	59	0.31	1200 (≈ 547 µg/mL)	69	180	500	92	180
CS(=O)(=O)NC(=O)c1cc(N(CCCl)CCCl)c([N+](=O)[O-])cc1[N+](=O)[O-]	328	237	450	278	1310	223	1040	160	17000 (≈ 7300 µg/mL)	100	1.5	2	5.4	6.7
NCCNC(=O)c1cc(N(CCCl)CCCl)c([N+](=O)[O-])cc1[N+](=O)[O-]	462	52	124	0.37	180	5.9	417	6.8	9200 (≈ 3630 µg/mL)	99	11	413	38	69
O=C(O)CCNC(=O)c1cc(N(CCBr)CCBr)c([N+](=O)[O-])cc1[N+](=O)[O-]	54	13	40	2.4	40	7.6	67	7.6	8400 (≈ 4300 µg/mL)	–	45	17	4.8	12
O=C(O)CCNC(=O)c1cc(N(CCCl)CCCl)c([N+](=O)[O-])cc1[N+](=O)[O-]	4890	470	4630	424	6390	1810	5720	643	–	–	9.5	13	3.5	11
CS(=O)(=O)OCCN(CCCl)c1cc(C(=O)NCC(O)CO)c([N+](=O)[O-])cc1[N+](=O)[O-] (centres undefined)	–	–	1210	3.81	1230	6	1380	5	2100 (≈ 1020 µg/mL)	74	–	344	328	286
CC(O)CNC(=O)c1cc(N(CCCl)CCCl)c([N+](=O)[O-])cc1[N+](=O)[O-] (centres undefined)	438	21	593	2.6	586	19	705	9.5	1200 (≈ 491 µg/mL)	107	21	233	30	75
O=C(NC(CO)(CO)CO)c1cc(N(CCCl)CCCl)c([N+](=O)[O-])cc1[N+](=O)[O-]	1050	13	693	0.45	700	9.8	970	4.2	1800 (≈ 819 µg/mL)	97	91	1530	61	205
